Common to all, as to type: functional
In one experiment the test system is Enterococcus faecalis. As to the kind of experiment: Antimicrobial activity against Enterococcus faecalis by broth microdilution method. The method, boiled down: (§1)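 Bacteria were grown on MH agar at 37 °C for 24 h, then diluted to about 1 × 10^7 CFU/mL. Compounds were dissolved in DMSO. MIC was determined by broth microdilution as the lowest concentration with no growth by turbidity, with MTT absorbance read at 570 nm. Duplicates, repeated three times.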
On the technique in general: Dilution methods test growth across graded concentrations, often in twofold steps.

Another experiment concerns Pseudomonas aeruginosa. The experiment is described as follows: Antimicrobial activity against Pseudomonas aeruginosa by broth microdilution method. The method, boiled down: as §1
Another experiment deals with Staphylococcus aureus. The experiment is described as follows: Antimicrobial activity against Staphylococcus aureus by broth microdilution method. The method, boiled down:
as §1

The next experiment deals with Bacillus cereus. The experiment is described as follows: Antimicrobial activity against Bacillus cereus by broth microdilution method. Summed up:
as §1

In the next experiment the test system is Escherichia coli. As to the kind of experiment: Antimicrobial activity against Escherichia coli by broth microdilution method. Summed up:
as §1

The next experiment relates to Candida albicans. The experiment is described as follows: Antimicrobial activity against Candida albicans by broth microdilution method. The method, boiled down: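 C. albicans was grown on PDA agar at 28 °C for 48 h, then diluted to about 1 × 10^7 CFU/mL. Compounds were dissolved in DMSO. MIC was determined by broth microdilution as the lowest concentration with no growth by turbidity, with MTT absorbance read at 570 nm. Duplicates, repeated three times.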

The structures appear in SMILES notation. Converted amounts (≈) assume the structure as drawn.

As a reminder, the MIC is the lowest concentration that inhibits growth of the organism. Take `CC1COc2c(N3CCN(C)CC3)c(F)cc3c(=O)c(C(=O)O)cn1c23` (stereo unspecified) [OFLOXACIN]: the minimum inhibitory concentration (MIC) came to 0.86 µM (≈ 0.311 µg/mL) in the experiment on Enterococcus faecalis; 0.43 µM (≈ 0.155 µg/mL) in the experiment on Pseudomonas aeruginosa; 0.43 µM (≈ 0.155 µg/mL) against Staphylococcus aureus; 0.86 µM (≈ 0.311 µg/mL) in the experiment with Bacillus cereus; 0.43 µM (≈ 0.155 µg/mL) in the experiment on Escherichia coli.

Turning to `C[C@H]1[C@H](C)CC[C@]2(C)CC=C3[C@](C)([C@H]12)[C@H]1O[C@H]1[C@@H]1[C@@]2(C)CC[C@H](O)C(C)(C)[C@@H]2CC[C@@]31C`, the MIC against Enterococcus faecalis turned out to be 36.3 µM (≈ 16 µg/mL); in the experiment on Pseudomonas aeruginosa, 36.3 µM (≈ 16 µg/mL); in the experiment on Staphylococcus aureus it was 72.7 µM (≈ 32 µg/mL); against Candida albicans, 36.3 µM (≈ 16 µg/mL); in the experiment with Bacillus cereus it was 72.7 µM (≈ 32 µg/mL); against Escherichia coli, 36.3 µM (≈ 16 µg/mL).

`CO[C@@H]1C[C@@]2(C)[C@@H]3[C@@H](C)[C@H](C)CC[C@]3(C)CC[C@]2(C)C2=C1[C@@]1(C)CC[C@H](OC(C)=O)C(C)(C)[C@@H]1C[C@H]2O`: the MIC worked out at 89.5 µM (≈ 46.1 µg/mL) with Enterococcus faecalis; 44.7 µM (≈ 23 µg/mL) against Pseudomonas aeruginosa; 89.5 µM (≈ 46.1 µg/mL) with Staphylococcus aureus; 89.5 µM (≈ 46.1 µg/mL) against Candida albicans; 179 µM (≈ 92.1 µg/mL) against Bacillus cereus; 89.5 µM (≈ 46.1 µg/mL) with Escherichia coli.

For `C[C@H]1[C@H](C)CC[C@]2(C)CC[C@]3(C)C(=C[C@@H](O)[C@@H]4[C@@]5(C)CCC(=O)C(C)(C)[C@@H]5CC[C@]43C)[C@H]12`, the MIC was 35.2 µM (≈ 15.5 µg/mL) in the experiment on Enterococcus faecalis; 70.4 µM (≈ 31 µg/mL) in the experiment on Pseudomonas aeruginosa; 35.2 µM (≈ 15.5 µg/mL) with Staphylococcus aureus; 70.4 µM (≈ 31 µg/mL) in the experiment with Candida albicans; 70.4 µM (≈ 31 µg/mL) against Bacillus cereus; 70.4 µM (≈ 31 µg/mL) against Escherichia coli.

With `C[C@H]1[C@H](C)CC[C@]2(CO)CC[C@]3(C)C(=CC[C@@H]4[C@@]5(C)CC[C@H](O)C(C)(C)[C@@H]5CC[C@]43C)[C@H]12` [UVAOL], the MIC was 142 µM (≈ 63.1 µg/mL) in the experiment with Enterococcus faecalis; 283 µM (≈ 125 µg/mL) with Pseudomonas aeruginosa; 70.1 µM (≈ 31 µg/mL) in the experiment on Staphylococcus aureus; 283 µM (≈ 125 µg/mL) against Candida albicans; 283 µM (≈ 125 µg/mL) with Bacillus cereus; 142 µM (≈ 63.1 µg/mL) in the experiment on Escherichia coli.

As to `C[C@H]1[C@H](C)CC[C@]2(C)CC[C@]3(C)C(=C[C@@H](O)[C@H]4[C@@]3(C)[C@H](O)C[C@@]35OO[C@@H](CC(=O)C3(C)C)[C@]45C)[C@H]12`, the minimal inhibitory concentration (MIC) turned out to be 31.9 µM (≈ 15.5 µg/mL) against Enterococcus faecalis; 31.9 µM (≈ 15.5 µg/mL) against Pseudomonas aeruginosa; 14.9 µM (≈ 7.25 µg/mL) in the experiment on Staphylococcus aureus; 31.9 µM (≈ 15.5 µg/mL) with Candida albicans; 63.8 µM (≈ 31.1 µg/mL) against Bacillus cereus; 31.9 µM (≈ 15.5 µg/mL) against Escherichia coli.

Turning to `C[C@@H]1CC[C@]2(C)CC[C@]3(C)[C@@](O)(CC[C@@H]4[C@@]5(C)CC[C@H](O)C(C)(C)[C@@H]5CC[C@]43C)[C@]2(O)[C@H]1C`, the MIC worked out at 50 µM (≈ 23 µg/mL) with Enterococcus faecalis; 140 µM (≈ 64.5 µg/mL) against Pseudomonas aeruginosa; 69.6 µM (≈ 32.1 µg/mL) in the experiment on Staphylococcus aureus; 69.6 µM (≈ 32.1 µg/mL) against Candida albicans; 140 µM (≈ 64.5 µg/mL) with Bacillus cereus; 140 µM (≈ 64.5 µg/mL) with Escherichia coli.
